In ChEMBL document CHEMBL3045854, “Antifungal activity of 4-methyl-6-alkyl-2H-pyran-2-ones” (2006):
In brackets after ≈: the same amount, converted by molar mass. Activity calls are given as the source filed them. The calls are words filed in the database; no cut-off is given here.

Columns and labels:
[1] = test system: Rhizoctonia solani; assay: Antifungal activity against Rhizoctonia solani Nees assessed as inhibition of fungal growth; type: functional; details: read-out: ED50 (the source's name)
Procedure, shortened: (§1)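 Poisoned food technique on PDA, final 250, 125, 100, 50, 25 and 10 µg/mL, diluted in acetone from a 1000 µg/mL stock; acetone-only control. A 5 mm × 5 mm plug from the growing edge of a 2-week-old colony was placed at plate centre and incubated at 28 °C until control plates were nearly fully grown. Colony diameter was measured; four replicates per treatment. Inhibition was Abbott-corrected and ED50 taken by probit analysis.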

[2] = test system: Macrophomina phaseolina; assay: Antifungal activity against Rhizoctonia bataticola assessed as inhibition of fungal growth; type: functional; details: read-out: ED50 (the source's name); procedure, shortened: as §1
[3] = test system: Macrophomina phaseolina; assay: Antifungal activity against Macrophomina phaseolina assessed as inhibition of fungal growth; type: functional; details: read-out: ED50 (the source's name); procedure, shortened: as §1
[4] = test system: Pythium aphanidermatum; assay: Antifungal activity against Pythium aphanidermatum assessed as inhibition of fungal growth; type: functional; details: read-out: ED50 (the source's name); procedure, shortened: as §1
[5] = test system: Globisporangium debaryanum; assay: Antifungal activity against Pythium debaryanum assessed as inhibition of fungal growth; type: functional; details: read-out: ED50 (the source's name); procedure, shortened: as §1
[6] = test system: Athelia rolfsii; assay: Antifungal activity against Athelia rolfsii assessed as inhibition of fungal growth; type: functional; details: Agroathelia rolfsii; read-out: ED50 (the source's name); procedure, shortened: as §1
[7] = test system: Athelia rolfsii; assay: Antifungal activity against Athelia rolfsii in tomato plants grown on fungal infested soil assessed as healthy tomato plants stands at 0.728 mL ai/150 cm3 of soil measured 35 days after transplanting; type: functional, Agroathelia rolfsii
Procedure, shortened: (§2)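 Greenhouse tomato seedlings in sieved, autoclaved composted soil infested with S. rolfsii chlamydospore inoculum (potato dextrose broth, 27 °C 7 days, then water, 20 °C 3-4 weeks; 10 flasks per 2.5 kg soil; incubated ~25 °C 5-7 days). Moistened infested soil treated with fungicide per 150 cm3 soil. Checks were uninfested soil and untreated infested soil. Wilting and mortality scored weekly to 35 days; proportion symptomless plants; repeated-measures ANOVA.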

[8] = test system: Athelia rolfsii; assay: Antifungal activity against Athelia rolfsii in tomato plants grown on fungal infested soil assessed as healthy tomato plants stands at 0.364 mL ai/150 cm3 of soil measured 35 days after transplanting; type: functional, Agroathelia rolfsii; procedure, shortened: as §2
[9] = test system: Athelia rolfsii; assay: Antifungal activity against Athelia rolfsii in tomato plants grown on fungal infested soil assessed as healthy tomato plants stands at 1.46 mL ai/150 cm3 of soil measured 35 days after transplanting; type: functional, Agroathelia rolfsii; procedure, shortened: as §2
[10] = test system: Athelia rolfsii; assay: Antifungal activity against Athelia rolfsii in tomato plants grown on fungal infested soil assessed as healthy tomato plants stands at 1 % aqueous emulsion of compound measured 35 days after transplanting; type: functional, organism-based; details: Agroathelia rolfsii
Procedure, shortened: (§3)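 Tomato greenhouse test. S. rolfsii was grown in potato dextrose broth, then held in water at 20 °C for 3-4 weeks. Inoculum was mixed into autoclaved composted soil (10 flasks per 2.5 kg) and kept about 5-7 days at roughly 25 °C. Aqueous emulsion was incorporated at 5.0 mL per 150 cm3 of soil. Wilting and mortality were scored weekly after transplanting and given as the proportion of symptomless plants. Controls were uninfested soil and infested untreated soil; analysed as repeated measures ANOVA.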

[11] = test system: Athelia rolfsii; assay: Antifungal activity against Athelia rolfsii in tomato plants grown on fungal infested soil assessed as healthy tomato plants stands at 5 % aqueous emulsion of compound measured 35 days after transplanting; type: functional, Agroathelia rolfsii; procedure, shortened: as §3
[12] = test system: Athelia rolfsii; assay: Antifungal activity against Athelia rolfsii in tomato plants grown on fungal infested soil assessed as healthy tomato plants stands at 1 % aqueous emulsion of compound measured 7 days after transplanting; type: functional, Agroathelia rolfsii; procedure, shortened: as §3
[13] = test system: Athelia rolfsii; assay: Antifungal activity against Athelia rolfsii in tomato plants grown on fungal infested soil assessed as healthy tomato plants stands at 10 % aqueous emulsion of compound measured 35 days after transplanting; type: functional, Agroathelia rolfsii; procedure, shortened: as §3

C=C(C)c1cc(C)cc(=O)o1
EC50 [1]: 206 µg/mL (≈ 1370 µM)
EC50 [2]: 374 µg/mL (≈ 2490 µM)
EC50 [3]: 338 µg/mL (≈ 2250 µM)
EC50 [4]: 337 µg/mL (≈ 2240 µM)
EC50 [5]: 189 µg/mL (≈ 1260 µM)
EC50 [6]: 180 µg/mL (≈ 1200 µM)

Cc1cc(C(C)C)oc(=O)c1
EC50 [1]: 437 µg/mL (≈ 2870 µM)
EC50 [2]: 403 µg/mL (≈ 2650 µM)
EC50 [3]: 1210 µg/mL (≈ 7930 µM)
EC50 [4]: 475 µg/mL (≈ 3120 µM)
EC50 [5]: 437 µg/mL (≈ 2870 µM)
EC50 [6]: 313 µg/mL (≈ 2060 µM)

CCCc1cc(C)cc(=O)o1
EC50 [1]: 149 µg/mL (≈ 982 µM)
EC50 [2]: 562 µg/mL (≈ 3700 µM)
EC50 [3]: 329 µg/mL (≈ 2160 µM)
EC50 [4]: 573 µg/mL (≈ 3760 µM)
EC50 [5]: 288 µg/mL (≈ 1890 µM)
EC50 [6]: 251 µg/mL (≈ 1650 µM)

CCCCCCCCCc1cc(C)cc(=O)o1
EC50 [1]: 130 µg/mL (≈ 551 µM)
EC50 [2]: 213 µg/mL (≈ 900 µM)
EC50 [3]: 352 µg/mL (≈ 1490 µM)
EC50 [4]: 204 µg/mL (≈ 863 µM)
EC50 [5]: 284 µg/mL (≈ 1200 µM)
EC50 [6]: 397 µg/mL (≈ 1680 µM)

Cc1cc(CCl)oc(=O)c1
EC50 [1]: 22.8 µg/mL (≈ 143 µM)
EC50 [2]: 111 µg/mL (≈ 701 µM)
EC50 [3]: 72.1 µg/mL (≈ 455 µM)
EC50 [4]: 122 µg/mL (≈ 769 µM)
EC50 [5]: 102 µg/mL (≈ 643 µM)
EC50 [6]: 46.9 µg/mL (≈ 296 µM)

Cc1cc(CC(C)C)oc(=O)c1
EC50 [1]: 48.7 µg/mL (≈ 293 µM)
EC50 [2]: 68.4 µg/mL (≈ 412 µM)
EC50 [3]: 47.3 µg/mL (≈ 284 µM)
EC50 [4]: 52.4 µg/mL (≈ 315 µM)
EC50 [5]: 37 µg/mL (≈ 223 µM)
EC50 [6]: 39.5 µg/mL (≈ 237 µM)

COCC(=O)N(c1c(C)cccc1C)C(C)C(=O)OC (stereo not given) [METALAXYL]
Activity [7]: 60 µg/mL
Activity [8]: 34.3 µg/mL
Activity [9]: 90.3 µg/mL

CCc1cc(C)cc(=O)o1
EC50 [1]: 690 µg/mL (≈ 5000 µM)
EC50 [2]: 626 µg/mL (≈ 4530 µM)
EC50 [3]: 267 µg/mL (≈ 1940 µM)
EC50 [4]: 408 µg/mL (≈ 2950 µM)
EC50 [5]: 580 µg/mL (≈ 4200 µM)
EC50 [6]: 665 µg/mL (≈ 4820 µM)

CCCCCCCCCCc1cc(C)cc(=O)o1
EC50 [1]: 267 µg/mL (≈ 1070 µM)
EC50 [2]: 649 µg/mL (≈ 2590 µM)
EC50 [3]: 548 µg/mL (≈ 2190 µM)
EC50 [4]: 287 µg/mL (≈ 1150 µM)
EC50 [5]: 594 µg/mL (≈ 2370 µM)
EC50 [6]: 562 µg/mL (≈ 2250 µM)

Cc1cc(C)oc(=O)c1
EC50 [1]: 493 µg/mL (≈ 3970 µM)
EC50 [2]: 1190 µg/mL (≈ 9550 µM)
EC50 [3]: 824 µg/mL (≈ 6630 µM)
EC50 [4]: 451 µg/mL (≈ 3630 µM)
EC50 [5]: 1140 µg/mL (≈ 9190 µM)
EC50 [6]: 713 µg/mL (≈ 5740 µM)

C/C=C/c1cc(C)cc(=O)o1
EC50 [1]: 294 µg/mL (≈ 1950 µM)
EC50 [2]: 361 µg/mL (≈ 2400 µM)
EC50 [3]: 276 µg/mL (≈ 1840 µM)
EC50 [4]: 102 µg/mL (≈ 680 µM)
EC50 [5]: 95.5 µg/mL (≈ 636 µM)
EC50 [6]: 404 µg/mL (≈ 2690 µM)

CCCCC(O)(Cn1cncn1)c1ccc(Cl)cc1Cl (stereo not given) [HEXACONAZOLE]
EC50 [1]: 13 µg/mL (≈ 41.2 µM)
EC50 [2]: 4.36 µg/mL (≈ 13.9 µM)
EC50 [3]: 10.5 µg/mL (≈ 33.5 µM)
EC50 [4]: 8.47 µg/mL (≈ 27 µM)
EC50 [5]: 12.3 µg/mL (≈ 39.1 µM)
EC50 [6]: 18.3 µg/mL (≈ 58.4 µM)

CC(C)=Cc1cc(C)cc(=O)o1
EC50 [1]: 286 µg/mL (≈ 1740 µM)
EC50 [2]: 328 µg/mL (≈ 2000 µM)
EC50 [3]: 377 µg/mL (≈ 2300 µM)
EC50 [4]: 206 µg/mL (≈ 1250 µM)
EC50 [5]: 264 µg/mL (≈ 1610 µM)
EC50 [6]: 323 µg/mL (≈ 1960 µM)

CCCCCc1cc(C)cc(=O)o1
EC50 [1]: 34.5 µg/mL (≈ 191 µM)
EC50 [2]: 34.2 µg/mL (≈ 190 µM)
EC50 [3]: 36.8 µg/mL (≈ 204 µM)
EC50 [4]: 39.1 µg/mL (≈ 217 µM)
EC50 [5]: 20.6 µg/mL (≈ 114 µM)
EC50 [6]: 22.4 µg/mL (≈ 125 µM)

CCCCC(CC)c1cc(C)cc(=O)o1 (stereo not given)
EC50 [1]: 184 µg/mL (≈ 882 µM)
EC50 [2]: 303 µg/mL (≈ 1460 µM)
EC50 [3]: 262 µg/mL (≈ 1260 µM)
EC50 [4]: 277 µg/mL (≈ 1330 µM)
EC50 [5]: 151 µg/mL (≈ 725 µM)
EC50 [6]: 349 µg/mL (≈ 1680 µM)

CCCCCCc1cc(C)cc(=O)o1
EC50 [1]: 18.7 µg/mL (≈ 96 µM)
Activity [10]: inactive
Activity [11]: > 60%
EC50 [2]: 24.5 µg/mL (≈ 126 µM)
EC50 [3]: 31 µg/mL (≈ 159 µM)
EC50 [4]: 16.6 µg/mL (≈ 85.5 µM)
Activity [12]: 20%
EC50 [5]: 14.9 µg/mL (≈ 76.7 µM)
Activity [13]: 92.4%
EC50 [6]: 15.1 µg/mL (≈ 77.7 µM)

CCCCCCCc1cc(C)cc(=O)o1
EC50 [1]: 45 µg/mL (≈ 216 µM)
EC50 [2]: 47 µg/mL (≈ 226 µM)
EC50 [3]: 82.2 µg/mL (≈ 394 µM)
EC50 [4]: 74.6 µg/mL (≈ 358 µM)
EC50 [5]: 71.7 µg/mL (≈ 344 µM)
EC50 [6]: 30.7 µg/mL (≈ 147 µM)

CCCCc1cc(C)cc(=O)o1
EC50 [1]: 50.1 µg/mL (≈ 301 µM)
EC50 [2]: 212 µg/mL (≈ 1280 µM)
EC50 [3]: 235 µg/mL (≈ 1410 µM)
EC50 [4]: 227 µg/mL (≈ 1370 µM)
EC50 [5]: 143 µg/mL (≈ 859 µM)
EC50 [6]: 78 µg/mL (≈ 469 µM)

CCCCCCCCc1cc(C)cc(=O)o1
EC50 [1]: 116 µg/mL (≈ 521 µM)
EC50 [2]: 132 µg/mL (≈ 595 µM)
EC50 [3]: 164 µg/mL (≈ 737 µM)
EC50 [4]: 124 µg/mL (≈ 557 µM)
EC50 [5]: 175 µg/mL (≈ 786 µM)
EC50 [6]: 122 µg/mL (≈ 548 µM)
